Source: ChEMBL document CHEMBL2040749, “Novel polycyclic 'cage'-1,2-diamines as potential anti-tuberculosis agents” (2012)

Test system: Mycobacterium tuberculosis
Test: Antitubercular activity against Mycobacterium tuberculosis H37Rv ATCC 25177after 21 days by BACTEC MGIT 960 method
Format: functional
Details: 504 h
Outline: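 Compounds dissolved in 100% methanol (10 mg/mL stock), sonicated, filter-sterilised, diluted in sterile water; twofold serial dilutions, working range 8 to 0.125 µg/mL. Strains grown in Middlebrook 7H9 + OADC at 37 °C; inoculum adjusted to McFarland 1, diluted tenfold to 10^5 CFU/mL into MGIT tubes. Drug-free control received a 1:100 inoculum. MIC is the lowest dilution negative when the control turns positive. Triplicate.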

| SMILES | MIC [µg/mL] |
| --- | --- |
| CC(C)=CCC/C(C)=C/CNCCNC1C2CC3CC(C2)CC1C3.Cl.Cl (stereo not drawn) | 0.5 |
| CC(C)=CCC/C(C)=C/CNC(=O)CN1[C@H]2C3C4CC5C6C4C2C6[C@@]1(O)C53 (mixture of isomers) | 1 |
| CC(C)=CCC/C(C)=C/CNCC(=O)N[C@]12O[C@H]3C4C5CC(C6C5C3C61)C42 (mixture of isomers) | 1 |
| CC(C)=CCC/C(C)=C/CNCCN[C@@H]1C2C3CC4C5C3CC2C5C41.Cl.Cl (mixture of isomers) | 1 |
| CC(C)=CCC/C(C)=C/CNCCN[C@]12O[C@H]3C4C5CC(C6C5C3C61)C42.Cl.Cl (mixture of isomers) | 1 |
| CC(C)=CCC/C(C)=C/CNCCN[C@@H]1C2C3CC4C5C3C1C5[C@@H](O)C42.Cl.Cl (mixture of isomers) | 0.5 |
| CC(C)=CCC/C(C)=C/CNCCN1[C@H]2C3C4CC5C6C4C2C6[C@@]1(O)C53.Cl.Cl (mixture of isomers) | 1 |
| CC(C)=CCC/C(C)=C/CNCCNC1C2C3CC4C5CC(C42)C1C53.Cl.Cl (racemic) | 0.5 |
